Our source for the EC50, CC50 and selectivity ratio values is ChEMBL document CHEMBL3351741, “Fused heterocycles bearing bridgehead nitrogen as potent HIV-1 NNRTIs. Part 2: discovery of novel [1,2,4]Triazolo[1,5-a]pyrimidines using a structure-guided core-refining approach” (Eur J Med Chem, 2014).

The subject of data set [1] is Human immunodeficiency virus 1. Nature of the data set: Antiviral activity against HIV-1 3B infected in human MT4 cells assessed as protection from viral cytopathicity after 5 days by MTT assay. The conditions noted are these: Human immunodeficiency virus 1, 3B, MT4, 120 h. In kind it is functional, organism-based. The method, boiled down: (§1)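 MT-4 cells (6 × 10⁵ cells/ml) infected with HIV-1 IIIB or HIV-2 ROD stock at 100-300 CCID₅₀; compounds added as 10× stocks. After 5 days, viability read by MTT reduction at 540 and 690 nm, using median OD of two or three wells. EC₅₀ is the concentration giving 50% protection from viral cytopathicity.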
For orientation: Cytopathic effects are the visible damage that an infection or toxin causes in cultured cells.

Data set [2] has as its system Human immunodeficiency virus 1. Nature of the data set: Antiviral activity against HIV-1 RES056 harboring RT K103N/Y181C double mutant infected in human MT4 cells assessed as protection from viral cytopathicity after 5 days by MTT assay. In kind it is functional, organism-based. The conditions noted are these: Human immunodeficiency virus 1, RES056, MT4, 120 h. The method, boiled down: (§2)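 MT-4 cells resuspended at 6 × 10⁵ cells/ml, infected with HIV-1 IIIB, RES056 or HIV-2 ROD at 100-300 CCID50, or mock-infected; test compounds added from 10× stocks. After 5 days, viability read by MTT at 540 and 690 nm, median OD of two or three wells. EC50 = 50% protection from cytopathicity; CC50 = 50% viability loss in mock-infected cells; SI = CC50/EC50.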

The subject of data set [3] is Human immunodeficiency virus 2. Nature of the data set: Antiviral activity against HIV-2 ROD infected in human MT4 cells assessed as protection from viral cytopathicity after 5 days by MTT assay. The conditions noted are these: Human immunodeficiency virus 2, ISOLATE ROD, MT4, 120 h. It is filed as functional, organism-based. Summed up: as §1
Data set [4] is described as follows: Cytotoxicity against mock-infected human MT4 cells after 5 days by MTT assay. It is filed as cell-based. The method, boiled down: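 Mock-infected MT-4 cells (6 × 10⁵ cells/ml) received culture medium in place of virus and were exposed to compounds added as 10× stocks. After 5 days, viability was read by MTT at 540 and 690 nm, using median OD of two or three wells. CC₅₀ is the concentration cutting viability by 50%. '>' marks the highest concentration tested without cytotoxicity.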

The nature of data set [5]: Selectivity index, ratio of CC50 for mock-infected human MT4 cells to EC50 for HIV-1 3B infected in human MT4 cells. It is filed as toxicity, cell-based. The conditions noted are these: mock-infected and infected with HIV-1 3B, read-out: Ratio CC50/EC50. The method, boiled down:
as §2

Data set [6] can be described thus: Selectivity index, ratio of CC50 for mock-infected human MT4 cells to EC50 for HIV-1 RES056 harboring RT K103N/Y181C double mutant infected in human MT4 cells. The conditions noted are these: read-out: Ratio CC50/EC50. In kind it is toxicity, cell-based. The method, boiled down: as §2
Data set [7] in a line: Selectivity index, ratio of CC50 for mock-infected human MT4 cells to EC50 for HIV-2 ROD infected in human MT4 cells. The conditions noted are these: mock-infected and infected with HIV-2 ROD, read-out: Ratio CC50/EC50. It is filed as toxicity, cell-based. Summed up: as §2
Data set [8] relates to Human immunodeficiency virus 1. The experiment in a line: Antiviral activity against HIV-1 harboring wild-type reverse transcriptase. In kind it is functional, organism-based.
The subject of data set [9] is Human immunodeficiency virus 1. Nature of the data set: Antiviral activity against HIV-1 harboring RT Y181C mutant. It is filed as functional, organism-based.
In data set [10] the test system is Human immunodeficiency virus 1. The experiment in a line: Antiviral activity against HIV-1 harboring RT Y188L mutant. It is filed as functional, organism-based.
The subject of data set [11] is Human immunodeficiency virus 1. The experiment in a line: Antiviral activity against HIV-1 harboring RT K103N/Y181C double mutant. In kind it is functional, organism-based.

The term EC50 denotes the midpoint of the concentration-response curve. As a reminder, the CC50 is the concentration giving 50% cytotoxicity. Consider `Cc1cc(C)c(Oc2cc(Nc3ccc([N+](=O)[O-])cc3)nc3ncnn23)c(C)c1`, for which the figures for the concentration for a half-maximal effect (EC50) in data set [1], in [2] and in data set [3] were 0.6 µM, > 33 µM and > 33 µM, respectively. In [4], this molecule had a CC50 at 120 h of 33 µM. Moreover, the selectivity ratio in data set [5] was 57; in data set [6] it was < 1; in data set [7], < 1.

In the case of `N#Cc1ccc(Nc2cc(Oc3c(Cl)cc(Cl)cc3Cl)n3ncnc3n2)cc1`, the EC50 in [1] is 0.6 µM; in data set [2] it was > 29 µM; in data set [3], > 29 µM. The same molecule showed a CC50 at 120 h in [4] of 29 µM. The selectivity ratio in [5] is 47; in data set [6], < 1; in [7], < 1.

Regarding `Cc1cc(C)c(Nc2cc(Nc3ccc(C#N)cc3)nc3ncnn23)c(C)c1`, the EC50 was 0.02 µM in data set [1], 7.6 µM in data set [2] and > 190 µM in data set [3]. Besides, the cytotoxic concentration (CC50) at 120 h in data set [4] amounted to 190 µM. In addition, the selectivity ratio in data set [5] is 8990; in data set [6] it was 25; in data set [7], < 1.

Regarding `Cc1cc(Cl)cc(C)c1Oc1cc(Nc2ccc(C#N)cc2)nc2ncnn12`, the values for the concentration for a half-maximal effect (EC50) in data set [1], in data set [2] and in [3] were 0.4 µM, > 104 µM and > 104 µM, respectively. Moreover, the CC50 at 120 h in data set [4] was determined as 104 µM. Further, the selectivity ratio in data set [5] was 256; in data set [6] it was < 1; in [7] it was < 1.

As to `N#Cc1ccc(Nc2cc(Oc3c(Br)cc(Br)cc3Br)n3ncnc3n2)cc1`, the results for the EC50 in data set [1], in [2] and in [3] were 0.3 µM, > 47 µM and > 47 µM, respectively. This molecule also had a CC50 at 120 h in [4] of 47 µM. In addition, the selectivity ratio in [5] is 142; in data set [6], < 1; in data set [7] it was < 1.

As to `N#Cc1ccc(Nc2cc(Oc3c(Cl)cc(Cl)cc3Cl)nc3ncnn23)cc1`, the 50% effective concentration (EC50) in data set [1] is 0.3 µM; in data set [2], > 32 µM; in data set [3], > 32 µM. In addition, in data set [4], half-maximal cytotoxicity (CC50 at 120 h) was put at 32 µM. The selectivity ratio in [5] is 109; in data set [6], < 1; in [7], < 1.

`N#Cc1ccc(Nc2cc(Oc3c(F)cc(F)cc3F)nc3ncnn23)cc1`: the concentration for a half-maximal effect (EC50) in data set [1], in data set [2] and in data set [3] was > 174 µM each time. Moreover, the CC50 at 120 h in data set [4] was found to be 174 µM. Besides, the selectivity ratio in data set [5], in data set [6] and in data set [7] was < 1 in each case.

Consider `Cc1cc(C)c(Oc2cc(Nc3ccc(Cl)cc3)nc3ncnn23)c(C)c1`, for which the EC50 was 0.05 µM in data set [1], > 46 µM in [2] and > 46 µM in data set [3]. The molecule further yielded a CC50 at 120 h in data set [4] of 46 µM. For the same molecule, the selectivity ratio in data set [5] is 864; in data set [6], < 1; in [7], < 1.

For `Cc1cccc(C)c1Oc1cc(Nc2ccc(C#N)cc2)n2ncnc2n1`, the EC50 in data set [1] was 1.5 µM; in [2] it was > 253 µM; in data set [3] it was > 253 µM. In data set [4], this molecule displayed a cytotoxic concentration (CC50) at 120 h of 253 µM. The selectivity ratio in data set [5] is 170; in data set [6] it was < 1; in data set [7], < 1.

Take `N#Cc1ccc(Nc2cc(Oc3c(Cl)cccc3Cl)n3ncnc3n2)cc1`: the EC50 in data set [1] was 3.4 µM; in [2], > 150 µM; in [3], > 150 µM. The molecule further displayed a cytotoxic concentration (CC50) at 120 h in [4] of 150 µM. For the same molecule, the selectivity ratio in data set [5] is 44; in [6] it was < 1; in data set [7] it was < 1.

As for `Cc1cc(C)c(Oc2cc(Nc3ccc(C#N)cc3)nc3ncnn23)c(C)c1`, the EC50 in [1] was 0.05 µM; in data set [2], > 164 µM; in [3], > 164 µM. The CC50 at 120 h in data set [4] was found to be 164 µM. Further, the selectivity ratio in data set [5] is 3200; in data set [6] it was < 1; in data set [7], < 1.

For `Cc1cc(Br)cc(C)c1Oc1cc(Nc2ccc(C#N)cc2)n2ncnc2n1`, the 50% effective concentration (EC50) in [1] was 0.3 µM; in data set [2] it was > 128 µM; in [3], > 128 µM. Besides, half-maximal cytotoxicity in data set [4] (CC50 at 120 h) was put at 128 µM. Besides, the selectivity ratio in data set [5] is 427; in data set [6], < 1; in data set [7], < 1.

With `Cc1cc(C#N)cc(C)c1Oc1nc(Nc2ccc(C#N)cc2)nc2[nH]ccc12`, the concentration giving a half-maximal response (EC50) is 0.00016 µM in [8], 0.0045 µM in [9], 0.004 µM in data set [10] and 0.0078 µM in data set [11].

`Cc1cccc(C)c1Oc1cc(Nc2ccc(C#N)cc2)nc2ncnn12`: the 50% effective concentration (EC50) in data set [1] is 1.3 µM; in data set [2] it was > 233 µM; in [3], > 233 µM. This molecule came in with a half-maximal cytotoxic concentration (CC50) at 120 h in [4] of 233 µM. The figures for the selectivity ratio in [5], in data set [6] and in data set [7] were 182, < 1 and < 1, respectively.

For `Cc1ccnc2c1NC(=O)c1cccnc1N2C1CC1` [NEVIRAPINE], the EC50 in data set [1] was determined as 0.15 µM; in data set [2], 2.9 µM. In data set [4], the CC50 at 120 h was > 15 µM. In addition, the selectivity ratio was > 14 in data set [5] and > 5 in data set [6].

On to `Cc1ccc(Nc2cc(Oc3c(C)cc(C)cc3C)n3ncnc3n2)cc1`, for which the half-maximal effective concentration (EC50) in [1] was 0.07 µM; in data set [2], > 47 µM; in data set [3] it was > 47 µM. In data set [4], this molecule returned a CC50 at 120 h of 47 µM. The results for the selectivity ratio in [5], in data set [6] and in [7] were 649, < 1 and < 1, respectively.

Turning to `Cc1cc(Br)c(Oc2cc(Nc3ccc(C#N)cc3)nc3ncnn23)c(Br)c1`, the concentration for a half-maximal effect (EC50) was 0.05 µM in data set [1], > 192 µM in data set [2] and > 192 µM in data set [3]. Half-maximal cytotoxicity in data set [4] (CC50 at 120 h) was put at 192 µM. Also, the selectivity ratio was 3620 in data set [5], < 1 in data set [6] and < 1 in data set [7].

For `Cc1cc(C)c(Oc2cc(Nc3ccc(C#N)cc3)n3ncnc3n2)c(C)c1`, the EC50 in data set [1] is 0.07 µM; in [2], ≥ 50 µM; in data set [3], > 106 µM. This molecule registered a half-maximal cytotoxic concentration (CC50) at 120 h in [4] of 106 µM. Besides, the selectivity ratio in [5] is 1450; in data set [6], ≤ 2; in data set [7] it was < 1.

In the case of `Cc1cccc(C)c1Nc1cc(Nc2ccc(C#N)cc2)nc2ncnn12`, the results for the EC50 in data set [1], in [2] and in data set [3] were 2.1 µM, > 272 µM and > 272 µM, respectively. The CC50 at 120 h in data set [4] was found to be 272 µM. For the same molecule, the selectivity ratio in data set [5] was 127; in data set [6], < 1; in data set [7], < 1.

Consider `CC(C)Nc1cccnc1N1CCN(C(=O)c2cc3cc(NS(C)(=O)=O)ccc3[nH]2)CC1` [DELAVIRDINE], for which the values for the EC50 in data set [1] and in data set [2] were 0.07 µM and > 36 µM, respectively. For the same molecule, the CC50 at 120 h in data set [4] is > 36 µM. In addition, the selectivity ratio in data set [5] was > 494; in data set [6], 1.

As for `Cc1cc(C#N)cc(C)c1Oc1nc(Nc2ccc(C#N)cc2)nc2cc[nH]c12`, the EC50 in data set [8] stood at 0.00025 µM; in data set [9] it was 0.0014 µM; in [10], 0.0011 µM; in [11] it was 0.0038 µM.

`Cc1cc(Br)cc(C)c1Oc1cc(Nc2ccc(C#N)cc2)nc2ncnn12`: the concentration giving a half-maximal response (EC50) is 0.23 µM in data set [1], > 136 µM in data set [2] and > 136 µM in data set [3]. The molecule further showed a CC50 at 120 h in data set [4] of 136 µM. Further, the selectivity ratio in data set [5] was 579; in [6] it was < 1; in [7], < 1.

Turning to `COc1ccc(Nc2cc(Oc3c(C)cc(C)cc3C)n3ncnc3n2)cc1`, the EC50 in [1] was 0.2 µM; in data set [2] it was > 37 µM; in data set [3], > 37 µM. In [4], the CC50 at 120 h stood at 37 µM. Moreover, the selectivity ratio is 165 in [5], < 1 in data set [6] and < 1 in data set [7].
